Results pooled from the literature.
Compare with care: the assays were run in different laboratories.
CDK11B: Cyclin-dependent kinase 11B (CDK11B, Homo sapiens, UniProt P21127)
ALOX5: Polyunsaturated fatty acid 5-lipoxygenase (ALOX5, Homo sapiens, UniProt P09917)

Compound	target	test	conditions	endpoint	value
COc1ncccc1-c1cnn2ccc(N3CCN(C(=O)OC(C)C)CC3)nc12	CDK11B	binding, competition with immobilised ligand	1 µM	remaining binding	89%
C[C@H](C(=O)N[C@H]1COc2ccccc2[C@@H]1S(C)(=O)=O)c1ccc(F)cc1	ALOX5	enzyme activity, inhibitor	10 µM	inhibition	13%
Cc1nn(C)cc1-c1nc2c(N3CCN(Cc4ccc(Cl)cc4)CC3)c(Cl)cnc2[nH]1	CDK11B	binding, competition with immobilised ligand	1 µM	remaining binding	100%
CCN(CC)CCCC[C@H](NC(=O)[C@H](CC(C)C)NC(=O)[C@H](C)NC(=O)[C@H](Cc1ccccc1)NC(=O)c1ccc(C(C)(C)C)cc1)C(=O)N[C@@H](CO)C(=O)OC	Bromodomain-containing protein 4, BD2 (BRD4, Homo sapiens, UniProt O60885)	thermal stability, DSF	25 µM	ΔTm	0.2 °C
Nc1ncc(-c2nc(N3CCOCC3)nc(N3CCOCC3)n2)c(C(F)F)n1	Serine/threonine-protein kinase ICK (CILK1, Homo sapiens, UniProt Q9UPZ9)	binding, competition with immobilised ligand	10 µM	remaining binding	72%
N#Cc1ccc(NCCNCC(=O)N2N=CCC2C#N)nc1 (stereo not drawn)	Dipeptidyl peptidase 8 (Homo sapiens, UniProt Q6V1X1)	enzyme activity, inhibitor	10 µM	inhibition	15%
COc1cc(Nc2ncc(F)c(Nc3ccc4c(n3)NC(=O)C(C)(C)O4)n2)cc(OC)c1OC	Mitogen-activated protein kinase kinase kinase 4 (MAP3K4, Homo sapiens, UniProt Q9Y6R4)	binding, competition with immobilised ligand	10 µM	inhibition	71%
c1ccc(C(NCCNC(c2ccccc2)c2ccccc2)c2ccccc2)cc1	ALOX5	enzyme activity, inhibitor	10 µM	inhibition	99%
C#Cc1n[nH]c2c(-c3cn(C(C)c4ccccn4)c(=O)[nH]c3=O)cc(F)cc12 (stereo not drawn)	Protein kinase C alpha type (PRKCA, Homo sapiens, UniProt P17252)	enzyme activity, inhibitor	1 µM	inhibition	9.8%
